# Published values pooled from the literature.
# Each line is one published result; the experiments were not run side by side.
SMILES,test,test system,conditions,quantity,value
Cc1noc(C)c1Cn1cc(N2C(=O)CN(Cc3cccc(O)c3)C2=O)cn1,,"male Sprague-Dawley rat, plasma","intravenous, 1 mg/kg, 30 min",concentration,12.1 ng/mL
COC(=O)[C@H](N)CSSC[C@@H](N)C(=O)OC,chemical stability,"dog, plasma",,half-life,0.252 h
CCOC(=O)[C@@]12C[C@@H]1[C@@H](n1ccc3c(NC)nc(C#Cc4ccc(Cl)s4)nc31)[C@H](O)[C@@H]2O,,"male Sprague-Dawley rat, plasma","intravenous, 0.5 mg/kg, 4 h",concentration,1.88 ng/mL
COc1cccc(-c2n[nH]c(SCc3ccccn3)n2)c1OC,,"female Sprague-Dawley rat, plasma","intravenous, 1 mg/kg, 4.98 min, single dose",concentration,4780 ng/mL
Cc1noc(C)c1Cn1cc(N2C(=O)N(Cc3cccc(O)c3)C(C)(C)C2=O)cn1,,"male Sprague-Dawley rat, plasma","oral, 100 mg/kg, 30 min, single dose",concentration,2.6 ng/mL
Cc1ccc(-c2cc(C(F)(F)F)nn2-c2ccc(S(N)(=O)=O)cc2)cc1,,"male Sprague-Dawley rat, plasma","oral, 20 mg/kg, 4 h",concentration,1500 nM
COc1cc2c3c(n(CCCN4CCOCC4)c(=O)c2cc1OC)-c1cc2c(cc1C3=O)OCO2,,"male Fischer 344 rat, plasma","intravenous, 12 mg/m², single dose",half-life,2.1 h
CCc1cc(-c2noc(-c3cc(OC)nc(C4CCCC4)c3)n2)cc(C)c1OC[C@@H](O)CO,,"Wistar rat, plasma","oral, 0.1 mg/kg, 3 h, single dose",concentration,6.2 ng/mL
CCc1cc(C(=O)NC)c2nccc(N3CCc4c(cc(Cn5ccnc5)cc4-c4cn(C)nc4C(F)(F)F)C3=O)c2c1,,"male Sprague-Dawley rat, plasma","intravenous, 3 mg/kg",C0,2600 ng/mL
COc1ccc2c(=O)n(C)c(-c3ccccc3)nc2c1,,"male Sprague-Dawley rat, brain","oral, 30 mg/kg, 2 h, single dose",concentration,20 ng/g
Oc1c(Br)cc(Cl)c2cccnc12,,"Sprague-Dawley rat, plasma","intravenous, 2 mg/kg",half-life,8.9 h
